PubChem BioAssay AID463191 (Sanford-Burnham Center for Chemical Genomics, 2010)
The source made the active and inactive calls.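 How the source made its calls: active means compounds whose mean IC50 across repeat dose response tests falls below a set limit; inactive means the rest.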

Test system: AML12 mouse hepatocytes, BODIPY lipid droplet imaging
Assay: hepatocyte lipid droplet accumulation inhibitors, dose response, imaging, AML12 mouse hepatocytes, high-content (AID 463191)
Details: cells loaded with 100 µM oleic acid
How it was run: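 Test system: AML12 mouse hepatocyte cell line, lipid droplet imaging. Compound: Seven-point series from 32 to 0.5 µM, 0.32% DMSO. Incubation: cells grown about 20 h at 37 °C, then overnight compound exposure.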

SMILES | IC50
COc1ccc(OC)c(CCNC(=O)C(C)n2nc(C)c3c(C)n(-c4ccc(C)cc4)nc3c2=O)c1 (stereo not given) | 1590 nM
CCCc1cc(N2CCOCC2)n2nc(C)c(-c3ccccc3)c2n1 | < 500 nM
Cc1ccc(-n2nc3c(=O)n(CC(=O)NCCCc4ccccc4)nc(C)c3c2C)cc1 | 4240 nM
CCOc1ccc(NC(=O)CSc2nc3ccccc3nc2N2CCCC2)cc1 | 1770 nM
CCOc1ccc(CCNC(=O)Cn2cccc2C(=O)c2ccccc2)cc1OCC | 1640 nM
CCOc1ccc(CCNC(=O)CCC(=O)N2CCOc3ccccc32)cc1OCC | 830 nM
CCOc1ccc(CCNC(=O)CCNS(=O)(=O)c2ccc(Br)cc2)cc1OCC | 3650 nM
CCCCCCn1c(N2CCN(c3ccccc3)CC2)nc2c1c(=O)[nH]c(=O)n2C | 2460 nM
CCOc1cc2c(cc1OCC)C(c1ccccc1OC)OC(=O)C2 (stereo not given) | > 32000 nM (inactive)
CCOc1ccc(C2=NNC(c3cccs3)=Nc3ccc(OC)cc32)cc1OCC | 8700 nM (inactive)
CCCCNC(=O)c1ccc2c(c1)N(C)C(=O)c1ccccc1S2 | 6880 nM (inactive)
Cc1cc(N2CCOCC2)n2nc(C)c(-c3ccccc3Cl)c2n1 | 1050 nM
CCOc1ccc(CCNC(=O)CN2C(=O)NC3(CCCC3)C2=O)cc1OCC | 1070 nM
COc1cc(NC(=O)c2cccs2)c(OC)cc1NC(=O)CCC(=O)Nc1ccc2ncccc2c1 | 2230 nM
COc1cc(NC(=O)c2ccco2)c(OC)cc1NC(=O)CCC(=O)Nc1cc(C)cc(C)c1 | < 500 nM
CCOc1ccc(CCNC(=O)CCS(=O)(=O)c2ccc(C)cc2)cc1OCC | 1850 nM
COc1ccc2c(c1)c(CC(=O)Nc1ccc(C(C)=O)cc1)c(C)n2C(=O)c1ccc(Cl)cc1 | 2880 nM
CCN(CC)c1ccc(NC(=O)CCc2nnc3ccc(N4CCCC4)nn23)c(C)c1 | 2350 nM
O=C1C(NS(=O)(=O)c2cccs2)=C(N2CCN(c3cccc(C(F)(F)F)c3)CC2)C(=O)c2ccccc21 | 751 nM
CCOC(=O)c1ccc(NC(=O)CSc2nc3c(c(=O)n2-c2ccccc2OC)SCC3)cc1 | 1840 nM

SMILES | IC50
CCOc1ccc(CN(C)C(=O)CNC(=O)c2ccc(Br)o2)cc1OC | 3880 nM
CCOc1ccc(CCNC(=O)C2(c3ccccc3)CC2)cc1OCC | 3910 nM
Cc1ccc(-n2nc3c(=O)n(C(C)C(=O)NCCC4=CCCCC4)nc(C)c3c2C)cc1 (stereo not given) | 3870 nM
CCOc1ccc(CCNC(=O)CCc2nnc3ccc(N4CCCCC4)nn23)cc1OCC | 582 nM
Cc1ccc(-c2c(C)nn3c(N4CCOCC4)cc(C)nc23)cc1 | 633 nM
CCOc1ccc(CCNC(=O)CCOc2cc(C)ccc2C)cc1OCC | < 500 nM
O=C(NC1CCCc2c1cnn2-c1cc(F)cc(F)c1)c1ccccn1 (stereo not given) | 1550 nM
CCOc1ccc(C(C)NC(=O)Cc2ccccc2F)cc1OCC (stereo not given) | 6250 nM (inactive)
COc1ccc(C)cc1NC(=O)C/C(C)=N/NC(=O)Cc1cccc2ccccc12 | 13800 nM (inactive)
CCOc1ccc(CCNC(=O)COC(=O)c2cccnc2OCC)cc1OCC | 2290 nM
COc1ccc(C2(c3ccc(OC)cc3)NC(=O)N(CC(=O)Nc3ccc(OC)c(OC)c3)C2=O)cc1 | 6860 nM (inactive)
CCOC(=O)N1CCN(C(=O)CSCC(=O)Nc2nc(-c3ccc(-c4ccccc4)cc3)cs2)CC1 | 14200 nM (inactive)
CCc1c(C#N)c(SCCC(=O)Nc2ccc(OC)cc2)nc2c1C(=O)CC(C)(C)C2 | 5310 nM (inactive)
CCN(CC(=O)Nc1ccccc1C(F)(F)F)C(=O)c1cc(-c2cccs2)nn1-c1ccccc1 | 2030 nM
COc1ccc(CCNC(=O)CN2C(=O)c3cccc4cccc(c34)C2=O)cc1OC | 5770 nM (inactive)
Cc1cc(C)c(C(=O)NC2CCCc3c2cnn3-c2cccc(C)c2C)o1 (stereo not given) | 21600 nM (inactive)
CCOc1ccccc1NC(=O)CCCNC(=O)c1ccc(Cl)cc1 | 10700 nM (inactive)
COc1ccc(C(=O)NC2CCCc3c2cnn3-c2cccc(C)c2C)o1 (stereo not given) | 2560 nM
CCOc1ccc(CCNC(=O)CN2C(=O)NC(CCSC)C2=O)cc1OCC (stereo not given) | 1260 nM
CCOc1ccc(CCNC(=O)CCc2nc(-c3ccc(OC)cc3)no2)cc1OCC | 782 nM
